The subject of one test is Vero. Description: Cytotoxicity against Vero cells after 3 days by Alamar Blue assay. The class given is cell-based. To be noted: Chlorocebus sabaeus, 72 h. The method, boiled down: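 Vero (African green monkey kidney epithelial) cells were grown without CO₂ in L15 with antibiotics and heat-inactivated calf serum. Cells in medium with 2X Alamar Blue were added at 1.3×10^4 cells/well to 2-fold serial drug dilutions. Plates were incubated 3 days at 37 °C, and IC50 was calculated per the manufacturer's directions.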

Test [1] deals with Mycobacterium tuberculosis. Briefly: […]. The format is functional. The conditions noted are these: H37Rv, 144 h. In outline:
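Strains were grown at 37 °C in 7H9 Middlebrook broth with 10% OADC, 0.05% Tween and 0.2% glycerol. Compounds were dissolved in DMSO and serially diluted 2-fold, then bacteria were added. Plates were incubated 6 days at 37 °C, then 24 h more with Alamar Blue. MIC was the lowest concentration (μg/mL) that prevented the colour change. Run in triplicate.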

Experimental findings from ChEMBL document CHEMBL3124890, “SAR studies on trisubstituted benzimidazoles as inhibitors of Mtb FtsZ for the development of novel antitubercular agents” (J Med Chem, 2013) are described below.

Structures are written as SMILES. Converted amounts (≈) assume the structure as drawn.

Usually IC50 stands for the point on the concentration scale where inhibition reaches its midpoint. What is called MIC is the least concentration at which growth counts as inhibited. A high value points to a need for much substance. In the test with Vero, `CCOc1ccc(C(=O)Nc2cc3nc(C4CCCCC4)[nH]c3cc2N(CC)CC)cc1` gave a 50% inhibitory concentration (IC50) greater than 100 µg/mL. Moreover, in test [1], the minimal inhibitory concentration (MIC) is greater than 100 µg/mL.
`CN(C)c1cc2[nH]c(C3CCCCC3)nc2cc1NC(=O)c1ccc(C(C)(C)C)cc1` yielded an IC50 with Vero greater than 100 µg/mL. In test [1], this compound gave an MIC of 1.56 µg/mL (≈ 3.73 µM).
Taken in the same sequence, the figures for `CN(C)c1cc2[nH]c(C3CCCCC3)nc2cc1NC(=O)c1ccccc1` were greater than 100 µg/mL and 1.56 µg/mL (≈ 4.3 µM).
On to `CCCCNC(=O)Nc1cc2nc(C3CCCCC3)[nH]c2cc1N1CCCC1`, for which, in the test on Vero, the IC50 was greater than 100 µg/mL. Also, inhibition of growth in test [1] (MIC) required 25 µg/mL (≈ 65.2 µM).
Compound `CCCCOC(=O)Nc1cc2nc(C3CCCCC3)[nH]c2cc1N1CCCC1` displayed an MIC in test [1] of 0.39 µg/mL (≈ 1.01 µM).
On to `CN(C)c1cc2[nH]c(C3CCCCC3)nc2cc1NC(=O)OCc1ccccc1`, for which the IC50 with Vero is greater than 100 µg/mL. In test [1], this compound had an MIC of 0.16 µg/mL (≈ 0.408 µM).
Turning to `CCN(CC)c1cc2[nH]c(C3CCCCC3)nc2cc1NC(=O)NCc1ccccc1`, the IC50 in the test with Vero is greater than 100 µg/mL. In test [1], this compound returned an MIC greater than 100 µg/mL.
The compound `O=C(Nc1cc2nc(C3CCCCC3)[nH]c2cc1N1CCCC1)c1ccccc1` came in with an IC50 with Vero greater than 100 µg/mL. In test [1], this compound came in with an MIC of 6.25 µg/mL (≈ 16.1 µM).
Taken in the same sequence, the figures for `CCN(CC)c1cc2[nH]c(C3CCCCC3)nc2cc1NC(=O)c1ccc(C)cc1` were greater than 100 µg/mL and 12.5 µg/mL (≈ 30.9 µM).
With `CCCCCC(=O)Nc1cc2nc(C3CCCCC3)[nH]c2cc1N(CC)CC`, in test [1], 12.5 µg/mL (≈ 32.5 µM) was the least that counted as inhibitory (MIC).
Compound `CCCC(C)OC(=O)Nc1cc2nc(C3CCCCC3)[nH]c2cc1N(CC)CC` (stereo unspecified) yielded an IC50 in the test on Vero greater than 100 µg/mL. The compound also showed an MIC in test [1] greater than 50 µg/mL.
In turn, `COc1ccc(CC(=O)Nc2cc3nc(C4CCCCC4)[nH]c3cc2N(C)C)cc1` gave an IC50 in the test on Vero greater than 100 µg/mL. In addition, the MIC in test [1] was greater than 100 µg/mL.
In turn, `O=C(NCc1ccccc1)Nc1cc2nc(C3CCCCC3)[nH]c2cc1N1CCCC1` returned an IC50 with Vero greater than 100 µg/mL. Further, the MIC in test [1] is 25 µg/mL (≈ 59.9 µM).
Take `CCN(CC)c1cc2[nH]c(C3CCCCC3)nc2cc1NC(=O)c1ccc(F)cc1`: the IC50 in the test with Vero was greater than 100 µg/mL. In test [1], the MIC was greater than 100 µg/mL.
In turn, `CN(C)c1cc2[nH]c(C3CCCCC3)nc2cc1NC(=O)c1ccc(F)cc1F` gave an IC50 with Vero greater than 100 µg/mL. In test [1], the MIC was 0.31 µg/mL (≈ 0.778 µM).
Taken in the same sequence, the figures for `COc1ccc(C(=O)Nc2cc3nc(C4CCCCC4)[nH]c3cc2N(C)C)cc1` were greater than 100 µg/mL and 0.31 µg/mL (≈ 0.79 µM).
The compound `CCCNC(=O)Nc1cc2nc(C3CCCCC3)[nH]c2cc1N1CCCC1` had an IC50 in the test with Vero greater than 100 µg/mL. The compound further came in with an MIC in test [1] of 100 µg/mL (≈ 271 µM).
Taken in the same sequence, the figures for `C=Cc1cccc(C(=O)Nc2cc3nc(C4CCCCC4)[nH]c3cc2N(CC)CC)c1` were greater than 100 µg/mL and 25 µg/mL (≈ 60 µM).
In turn, `CCN(CC)c1cc2[nH]c(C3CCCCC3)nc2cc1NC(=O)OCCOCCOC` yielded an IC50 with Vero greater than 100 µg/mL. The MIC in test [1] came out at 12.5 µg/mL (≈ 28.9 µM).
On to `CCCN(CCC)c1cc2[nH]c(C3CCCCC3)nc2cc1NC(=O)OCc1ccccc1`, for which the IC50 in the test on Vero is greater than 100 µg/mL. This compound also displayed an MIC in test [1] greater than 100 µg/mL.
Consider `CN(C)c1cc2[nH]c(C3CCCCC3)nc2cc1NC(=O)c1ccc(OC(F)(F)F)cc1`, for which the IC50 in the test with Vero is greater than 100 µg/mL. Moreover, the MIC in test [1] was found to be 0.16 µg/mL (≈ 0.358 µM).
With `CCCCNC(=O)Nc1cc2nc(C3CCCCC3)[nH]c2cc1N(C)C`, the IC50 in the test on Vero is greater than 100 µg/mL. This compound also had an MIC in test [1] of 6.25 µg/mL (≈ 17.5 µM).
Taken in the same sequence, the figures for `CCN(CC)c1cc2[nH]c(C3CCCCC3)nc2cc1NC(=O)c1ccc(F)cc1F` were greater than 100 µg/mL and greater than 100 µg/mL.
Taken in the same sequence, the figures for `CCN(CC)c1cc2[nH]c(C3CCCCC3)nc2cc1NC(=O)OCC(F)(F)F` were greater than 100 µg/mL and 1.56 µg/mL (≈ 3.78 µM).
Taken in the same sequence, the figures for `Cc1ccc(C(=O)Nc2cc3nc(C4CCCCC4)[nH]c3cc2N(C)C)cc1` were greater than 100 µg/mL and 0.31 µg/mL (≈ 0.823 µM).
`COCCOC(=O)Nc1cc2nc(C3CCCCC3)[nH]c2cc1N1CCCC1` showed an IC50 in the test with Vero greater than 100 µg/mL. 3.13 µg/mL (≈ 8.1 µM) was the least that counted as inhibitory in test [1] (MIC).
Taken in the same sequence, the figures for `CCCOCC(=O)Nc1cc2nc(C3CCCCC3)[nH]c2cc1N(CC)CC` were greater than 100 µg/mL and 25 µg/mL (≈ 64.7 µM).
Taken in the same sequence, the figures for `Cc1ccc(C(=O)Nc2cc3nc(C4CCCCC4)[nH]c3cc2N2CCCC2)cc1` were greater than 100 µg/mL and 3.13 µg/mL (≈ 7.78 µM).
Taken in the same sequence, the figures for `CCOCCOC(=O)Nc1cc2nc(C3CCCCC3)[nH]c2cc1N1CCCC1` were greater than 100 µg/mL and 1.56 µg/mL (≈ 3.89 µM).
As for `CCN(CC)c1cc2[nH]c(C3CCCCC3)nc2cc1NC(=O)c1ccc(N(C)C)cc1`, the MIC in test [1] was determined as 12.5 µg/mL (≈ 28.8 µM).
`CCCCNC(=O)Nc1cc2nc(C3CCCCC3)[nH]c2cc1N(CC)CC`: the 50% inhibitory concentration (IC50) in the test on Vero is greater than 100 µg/mL. Besides, the MIC in test [1] was greater than 100 µg/mL.
Compound `CCCCOC(=O)Nc1cc2nc(C3CCCCC3)[nH]c2cc1N(C)CCN(C)C` came in with an IC50 in the test on Vero greater than 100 µg/mL. In test [1], this compound gave an MIC greater than 100 µg/mL.
